A selection: hits, their analogues and other compounds. The true share with any hit is near 1.6%.
SR-BI HDL uptake: blocks mouse SR-BI lipid uptake from DiI-HDL | inhibition, % at 12.5 µM | ldlA[mSR-BI] CHO cells, DiI-HDL uptake fluorescence, 3 h | Q61009 | hit rate 0.96% among 320,000;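 active means mean replicate inhibition of at least 70% and a set share of replicates each scoring 70 or more; inconclusive means meets just one of the two criteria; inactive means fails both criteria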;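 further: 0% = median of neutral control wells and 100% = median of positive control wells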
Target sequence (Q61009 whole entry, looked up): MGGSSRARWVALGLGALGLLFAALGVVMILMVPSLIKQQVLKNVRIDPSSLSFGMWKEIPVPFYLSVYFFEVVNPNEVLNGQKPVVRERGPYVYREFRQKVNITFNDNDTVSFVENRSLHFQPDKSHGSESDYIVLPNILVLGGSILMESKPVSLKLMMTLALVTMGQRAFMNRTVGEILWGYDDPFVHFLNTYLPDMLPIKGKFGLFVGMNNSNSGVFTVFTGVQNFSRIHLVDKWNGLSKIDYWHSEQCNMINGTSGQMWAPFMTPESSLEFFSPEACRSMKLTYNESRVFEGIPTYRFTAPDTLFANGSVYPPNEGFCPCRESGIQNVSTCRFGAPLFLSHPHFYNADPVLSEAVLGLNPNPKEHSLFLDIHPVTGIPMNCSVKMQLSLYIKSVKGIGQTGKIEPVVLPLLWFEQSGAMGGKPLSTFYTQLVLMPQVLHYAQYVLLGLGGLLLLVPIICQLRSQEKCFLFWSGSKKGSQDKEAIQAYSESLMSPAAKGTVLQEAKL
SR-BI uptake up: SR-BI HDL lipid transfer activation. activation, % at 12.5 µM. hit rate 0.096% among 320,000. AID 504775. CHO ldlA[mSR-BI] cells, DiI-HDL uptake fluorescence, 3 h; 100 = double the neutral-control signal;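 active means mean replicate activation of at least 60% and every replicate at or above 60%; inconclusive means mean or all-replicate condition met, but not both; inactive means mean below 60% and not all replicates reaching 60%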;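 further: 0% = median plate neutral-control signal and 100% = twice that signal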
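System: LDL receptor-deficient CHO ldlA cells overexpressing murine SR-BI | Timing: 3 h uptake period with compound, 37 °C | Medium: HEPES-buffered (25 mM, pH 7.4) F12 plus 0.5% BSA | Dosing: Single-point compound dose | Signal: Bottom-read fluorescence, 550/595 nm | Read-out: Retained DiI signal reflecting DiI-HDL uptake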
dFosB act-1: mouse delta FosB homodimer activation; P13346; purified delta FosB, TAMRA-CDK5 oligo fluorescence polarization; percent of positive-control signal above neutral wells; activation, % at 25 µM; hit rate 0.99% among 340,000; AID 493131;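 active means mean activation above about 17%, with every replicate also reaching it, limit read from the data, passing the limit was not always enough; inconclusive means only one of the two conditions met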
RAD54 inh: blocks human RAD54 Holliday junction branch migration | FAM/BHQ fluorescence | inhibition, % at 10.4 µM | hit rate 0.14% among 360,000;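 active means mean normalized replicate activity at least 40 and at least half of replicates scoring 40 or more; inconclusive means only one of the two criteria met; inactive means mean below 40 and under half of replicates reaching 40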;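 further: 0% = median of neutral control wells and 100% = median of positive control wells; inhibitors cause a drop in the FAM fluorescence signal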
PvdQ inh: P. aeruginosa PvdQ acylase inhibition; purified PvdQ acylase, fluorescence plate reader; inhibition, % at 10 µM; hit rate 0.063% among 340,000; AID 488965; in the data active means inhibition above about 30%, passing the limit was not always enough; inconclusive means no clear call, values can overlap the other calls;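 further: 0% = vehicle neutral wells and 100% = reference inhibitor wells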
S100A4 MyoIIA: blocks human S100A4 binding to myosin IIA peptide; P26447; S100A4/TAMRA-MyoIIA peptide fluorescence polarization; inhibition, % at 10.7 µM; hit rate 0.14% among 360,000;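 active means mean inhibition of at least 70% across replicates, with every replicate also reaching that level; inconclusive means mean inhibition reaches 70% but some replicates fall short; inactive means mean inhibition below 70%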
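Material: S100A4 monomer protein | Medium: HEPES pH 7.2 with CaCl2, KCl, NaCl, DTT, Triton | Reagent: Labelled myosin peptide probe, 5 nM | Doses: One dose per compound | Times: 5 min incubation before reading | Benchmarks: Neutral control DMSO, positive control TFP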
dFosB act-2: activators of mouse delta FosB homodimer DNA binding; shares compounds with dFosB act-1; purified delta FosB, TAMRA-CDK5 oligo fluorescence polarization; normalised: neutral wells 0, positive control 100; activation, % at 24.9 µM; 2,400 tested, under 10 active; AID 588690;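 active means highest replicate activation at or above 34% and every replicate reaching that threshold; inconclusive means meets only one of the two criteria; inactive means meets neither criterion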;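 further: higher polarization means more probe DNA bound by delta FosB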
The depositor's hits bear a star; i = inactive; ? = inconclusive; nt = not tested or not shown; ! = not active in a repeat.

SMILES	SR-BI HDL uptake	SR-BI uptake up	dFosB act-1	RAD54 inh	PvdQ inh	S100A4 MyoIIA	dFosB act-2
Cc1ccc(C)c(NC(=O)Cn2nc(-c3ccccc3)nc2-c2ccccc2)c1	2	-2	55*	nt	-25	nt	-9
O=C(/C=C/c1ccc(F)cc1)NC(=S)Nc1ccccc1C(=O)NC1CCCCC1	-13	13	22*	nt	-6	nt	3
COC(=O)c1ccc(/C=C2\Oc3ccccc3NC2=O)cc1	32	-32	33*	-4	-21	-1	-7
C[C@H](CO)N1C[C@H](C)[C@@H](CN(C)Cc2ccc3c(c2)OCO3)Oc2ccc(NS(C)(=O)=O)cc2CC1=O	nt	nt	nt	-6	nt	0	nt
CC(C)CN(C(=O)COC(=O)CSc1ccccc1)c1c(N)n(Cc2ccccc2)c(=O)[nH]c1=O	-7	7	29*	-3	-26	-1	1
CCCNC(=O)C[C@@H]1C[C@H]2c3cc(NC(=O)Nc4ccccc4F)ccc3O[C@H]2[C@@H](CO)O1	nt	nt	nt	-6	nt	7	nt
CCCC(=O)Nc1ccc2c(c1)C(=O)N(C)[C@H]1CC[C@H](CC(=O)N3CCc4ccccc4C3)O[C@H]1CO2	nt	nt	nt	-2	nt	nt	nt
O=C(OCC(O)C(O)C(O)C(SCc1ccccc1)SCc1ccccc1)c1ccccc1 (stereo unspecified)	5	-5	23*	-16	-13	-2	5
Cn1c(=O)cc(OCCCC(=O)Nc2ccc3c(c2)OCCO3)c2ccccc21	-28	28	44*	2	-15	nt	2
CCN(CC)C(=O)C1CCCN(c2ccc([N+](=O)[O-])cc2[N+](=O)[O-])C1 (stereo unspecified)	3	-3	-11	nt	-10	4	nt
CCN(CC)CCN(C(=O)c1ccc2c(c1)OCCO2)c1nc2cc(C)cc(C)c2s1	31	-31	30*	10	-7	-3	4
CCCNC(=O)N(C)C[C@@H]1Oc2ncc(-c3ccccc3)cc2C(=O)N([C@@H](C)CO)C[C@@H]1C	nt	nt	nt	5	nt	4	nt
Cc1cc([N+](=O)[O-])ccc1NC(=O)Nc1ccc(F)cc1F	?	-71	24*	nt	-4	4	2
C[C@H]1CN([C@@H](C)CO)S(=O)(=O)c2ccc(C#CCN(C)C)cc2O[C@H]1CN(C)C(=O)C1CCC1	nt	nt	nt	1	nt	-1	nt
CCCN(CC(=O)Nc1ccc(F)c(F)c1F)C(=O)CCc1nc2ccccc2c(=O)[nH]1	45	-45	40*	3	-13	-1	0
COc1ccc(C(=O)NCC(=O)Nc2ccc(-c3ccccc3)cc2)cc1	nt	nt	38*	-6	-14	3	-1
C#CCn1c(=NC(=O)c2ccco2)sc2cccc(Cl)c21	nt	nt	26*	nt	-7	-5	4
CCNC(=O)C[C@H]1CC[C@@H]2[C@H](COc3ccc(NC(=O)Nc4cccc(F)c4)cc3C(=O)N2C)O1	nt	nt	nt	-3	nt	-2	nt
CC1(C)CC(=O)C2=C(C1)OC(=O)CC2c1cccs1 (stereo unspecified)	nt	nt	-4	-1	-9	2	nt
CN1CCN(C(=O)C[C@@H]2CC[C@H]3[C@@H](COC[C@@H](O)CN3C(=O)C3CC3)O2)CC1	nt	nt	nt	-4	nt	-7	nt
CC(=O)Nc1cc2cc(NS(=O)(=O)c3ccc(Cl)cc3)ccc2oc1=O	-13	13	93*	0	-3	-8	1
CCN(CC)C(=O)CSc1nc(N)c(C#N)c(-c2cccs2)c1C#N	3	-3	5	5	-10	nt	nt
C[C@@H]1CN([C@H](C)CO)C(=O)c2cc(NC(=O)CCCCCC(=O)Nc3ccccc3N)ccc2O[C@@H](C)CCCCO[C@@H]1CN(C)C(=O)C1CCCCC1	nt	nt	nt	-1	nt	5	nt
O=C(Cc1ccccc1)N[C@@H]1CC[C@H](CC(=O)N2CCCCC2)O[C@H]1CO	nt	nt	nt	-9	nt	4	nt
COc1ccc(-c2cc(C(=O)Nc3cccnc3Cl)no2)cc1	nt	nt	13	-4	-9	1	nt
C[C@@H]1CN([C@H](C)CO)S(=O)(=O)c2ccc(C#C[C@@H](C)O)cc2O[C@@H]1CN(C)C(=O)C1CCC1	nt	nt	nt	-9	nt	7	nt
